# Reference: ChEMBL document CHEMBL4229335 (Eur J Med Chem, 2018)
# Active and inactive are the calls of the source. The calls are words filed in the database; no cut-off is given here.
# Key:
# HL-60 = assay: Antiproliferative activity against human HL60 cells after 72 hrs by MTT assay; format: functional, cell-based; conditions: HL-60, 72 h
# Outline: (§1)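 MTT assay with 72 h exposure to graded concentrations in triplicate. MTT solution then DMSO were added, followed by 10 min at room temperature, with absorbance read at 490 nm. IC50 is reported as the mean of three independent experiments. 5-FU served as positive control.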
# PC-3 = assay: Antiproliferative activity against human PC3 cells after 72 hrs by MTT assay; format: functional, cell-based; conditions: PC-3, 72 h; outline: as §1
# Bel-7402 [1] = assay: Antiproliferative activity against human Bel7402 cells after 72 hrs by MTT assay; format: functional, cell-based; conditions: Bel-7402, 72 h; outline: as §1
# Bel7402/5-FU = assay: Antiproliferative activity against human Bel7402/5-FU cells after 72 hrs by MTT assay; format: functional, cell-based; outline: as §1
# L02 = assay: Antiproliferative activity against human LO2 cells after 72 hrs by MTT assay; format: cell-based; conditions: L02, 72 h; outline: as §1
# [2] = Selectivity index, ratio of IC50 for human LO2 cells to IC50 for human Bel7402 cells; format: toxicity; conditions: LO2 cells versus Bel7402 cells, read-out: Ratio IC50
# Outline: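 SI was calculated as IC50 in L-02 normal liver cells divided by IC50 in Bel-7402 cells, both from the 72 h MTT assay.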
# Bel-7402 [3] = assay: Cell cycle arrest in human Bel7402 cells assessed as accumulation of cells at G1 phase at 0.4 uM after 48 hrs by propidium iodide staining-based flow cytometric analysis (reference value: 63.55%); format: functional
# Outline: (§2)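 Bel-7402 cells were seeded in 6-well plates and grown 24 h at 37 °C. Compound in DMSO was added in triplicate, with DMSO-only controls, for 48 h. Cells were then centrifuged, fixed in 70% ethanol at 4 °C and stained with propidium iodide. DNA content was measured by flow cytometry to give cell-cycle phase distribution.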
# Bel-7402 [4] = assay: Cell cycle arrest in human Bel7402 cells assessed as accumulation of cells at G2 phase at 0.4 uM after 48 hrs by propidium iodide staining-based flow cytometric analysis (reference value: 23.53%); format: functional; outline: as §2
# Bel-7402 [5] = assay: Cell cycle arrest in human Bel7402 cells assessed as G2/G1 phase ratio level at 0.4 uM after 48 hrs by propidium iodide staining-based flow cytometric analysis (reference value: 1.82%); format: functional; outline: as §2
# Bel-7402 [6] = assay: Cell cycle arrest in human Bel7402 cells assessed as accumulation of cells at G1 phase at 0.8 uM after 48 hrs by propidium iodide staining-based flow cytometric analysis (reference value: 63.55%); format: functional; outline: as §2
# Bel-7402 [7] = assay: Cell cycle arrest in human Bel7402 cells assessed as G2/G1 phase ratio level at 0.8 uM after 48 hrs by propidium iodide staining-based flow cytometric analysis (reference value: 1.82%); format: functional; outline: as §2
# Bel-7402 [8] = assay: Cell cycle arrest in human Bel7402 cells assessed as accumulation of cells at G1 phase at 1.2 uM after 48 hrs by propidium iodide staining-based flow cytometric analysis (reference value: 63.55%); format: functional; outline: as §2
# Bel-7402 [9] = assay: Cell cycle arrest in human Bel7402 cells assessed as accumulation of cells at G2 phase at 1.2 uM after 48 hrs by propidium iodide staining-based flow cytometric analysis (reference value: 23.53%); format: functional; outline: as §2
# Bel-7402 [10] = assay: Cell cycle arrest in human Bel7402 cells assessed as accumulation of cells at S phase at 1.2 uM after 48 hrs by propidium iodide staining-based flow cytometric analysis (reference value: 12.92%); format: functional; outline: as §2
# Bel-7402 [11] = assay: Cell cycle arrest in human Bel7402 cells assessed as G2/G1 phase ratio level at 1.2 uM after 48 hrs by propidium iodide staining-based flow cytometric analysis (reference value: 1.82%); format: functional; outline: as §2
# Bel-7402 [12] = assay: Induction of apoptosis in human Bel7402 cells assessed as chromatin condensation at 0.4 to 1.2 uM after 48 hrs by Hoechst […] staining-based fluorescent microscopic analysis; format: functional, cell-based
# Outline: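 Bel-7402 cells were seeded in 6-well plates in 2 mL medium and grown 24 h. Compound was then added for 48 h, with a vehicle control. Nuclei were stained with Hoechst 33258 and examined by fluorescence microscopy for chromatin condensation and nuclear disintegration.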
# Bel-7402 [13] = assay: Induction of apoptosis in human Bel7402 cells assessed as early apoptotic cells at 0.4 uM after 24 hrs by Annexin V-FITC/propidium iodide staining-based flow cytometric analysis (reference value: 1.07%); format: functional
# Bel-7402 [14] = assay: Induction of apoptosis in human Bel7402 cells assessed as late apoptotic cells at 0.4 uM after 24 hrs by Annexin V-FITC/propidium iodide staining-based flow cytometric analysis (reference value: 0.96%); format: functional
# Bel-7402 [15] = assay: Induction of apoptosis in human Bel7402 cells assessed as necrotic cells at 0.4 uM after 24 hrs by Annexin V-FITC/propidium iodide staining-based flow cytometric analysis (reference value: 11.96%); format: functional
# Bel-7402 [16] = assay: Induction of apoptosis in human Bel7402 cells assessed as early apoptotic cells at 0.8 uM after 24 hrs by Annexin V-FITC/propidium iodide staining-based flow cytometric analysis (reference value: 1.07%); format: functional
# Bel-7402 [17] = assay: Induction of apoptosis in human Bel7402 cells assessed as necrotic cells at 0.8 uM after 24 hrs by Annexin V-FITC/propidium iodide staining-based flow cytometric analysis (reference value: 11.96%); format: functional
# Bel-7402 [18] = assay: Induction of apoptosis in human Bel7402 cells assessed as necrotic cells at 1.2 uM after 24 hrs by Annexin V-FITC/propidium iodide staining-based flow cytometric analysis (reference value: 11.96%); format: functional
# Bel-7402 [19] = assay: Induction of apoptosis in human Bel7402 cells after 24 hrs by Annexin V-FITC/propidium iodide staining-based flow cytometric analysis; format: functional, cell-based
# Bel-7402 [20] = assay: Induction of mitochondrial membrane potential loss in human Bel7402 cells at 0.4 uM after 48 hrs by JC-1 dye-based flow cytometric analysis (reference value: 7.20%); format: functional
# Outline: (§3)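 Bel-7402 cells were exposed in triplicate for 48 h to compound or vehicle. Cells were washed with PBS and stained with JC-1 in the dark. The fraction of cells with collapsed versus intact mitochondrial membrane potential was counted by flow cytometry.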
# Bel-7402 [21] = assay: Induction of mitochondrial membrane potential loss in human Bel7402 cells at 0.8 uM after 48 hrs by JC-1 dye-based flow cytometric analysis (reference value: 7.20%); format: functional; outline: as §3
# Bel-7402 [22] = assay: Induction of apoptosis in human Bel7402 cells assessed as upregulation of Bax expression after 48 hrs by Western blot analysis; format: functional, cell-based
# Outline: (§4)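 Bel-7402 cells were treated in triplicate for 48 h at 0, 0.4, 0.8 and 1.2 µM. Protein content of lysates was determined, then lysates were run on 10% SDS-PAGE and transferred to nitrocellulose. Membranes were blocked with 5% fat-free milk, probed with monoclonal antibodies and detected by ECL chemiluminescence.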
# Bel-7402 [23] = assay: Induction of apoptosis in human Bel7402 cells assessed as upregulation of caspase9 expression after 48 hrs by Western blot analysis; format: functional, cell-based; outline: as §4
# Bel-7402 [24] = assay: Induction of apoptosis in human Bel7402 cells assessed as upregulation of cytochrome C expression after 48 hrs by Western blot analysis; format: functional, cell-based; outline: as §4
# Bel-7402 [25] = assay: Induction of apoptosis in human Bel7402 cells assessed as upregulation of p53 expression after 48 hrs by Western blot analysis; format: functional, cell-based; outline: as §4
# Bel-7402 [26] = assay: Induction of apoptosis in human Bel7402 cells assessed as downregulation of Bcl2 expression after 48 hrs by Western blot analysis; format: functional, cell-based; outline: as §4
compound,measurement,setting,value
C=C1C(=O)[C@@]23C(=O)O[C@H]4CCC(C)(C)[C@H]5[C@H](O)OC[C@@]45[C@@H]2CC[C@@H]1[C@H]3OC(=O)c1ccc(N(CCCl)CCCl)cc1,IC50,HL-60,7.83 µM
same,IC50,PC-3,3.97 µM
same,IC50,Bel-7402 [1],0.77 µM
same,IC50,Bel7402/5-FU,2.07 µM
same,IC50,L02,> 100 µM
same,selectivity ratio,[2],> 130
same,Activity,Bel-7402 [3],66.71%
same,Activity,Bel-7402 [4],18.15%
same,Ratio,Bel-7402 [5],1.84
same,Activity,Bel-7402 [6],69.71%
same,Ratio,Bel-7402 [7],1.85
same,Activity,Bel-7402 [8],72.09%
same,Activity,Bel-7402 [9],13.33%
same,Activity,Bel-7402 [10],14.59%
same,Ratio,Bel-7402 [11],1.84
same,Activity,Bel-7402 [12],Active
same,Activity,Bel-7402 [13],11.8%
same,Activity,Bel-7402 [14],7.07%
same,Activity,Bel-7402 [15],8.38%
same,Activity,Bel-7402 [16],24.22%
same,Activity,Bel-7402 [17],4.23%
same,Activity,Bel-7402 [18],4.33%
same,Activity,Bel-7402 [19],Dose-dependent effect
same,Activity,Bel-7402 [20],14.38%
same,Activity,Bel-7402 [21],20.93%
same,Activity,Bel-7402 [22],Dose-dependent effect
same,Activity,Bel-7402 [23],Dose-dependent effect
same,Activity,Bel-7402 [24],Dose-dependent effect
same,Activity,Bel-7402 [25],Dose-dependent effect
same,Activity,Bel-7402 [26],Dose-dependent effect
